According to ChEMBL document CHEMBL1955761, “Privileged scaffolds or promiscuous binders: a comparative study on rhodanines and related heterocycles in medicinal chemistry” (J Med Chem, 2012):
Calls of active or inactive are those of the source.

Experiments:
Dengue virus = assay: Inhibition of Dengue virus NS2B-NS3 protease using Abz-NleKRRS-3-(NO2)Y as substrate at 50 uM preincubated for 15 mins measured every sec for 15 mins by fluorimetric analysis
Prothrombin (Bos taurus) = Prothrombin (Bos taurus) (UniProt P00735); assay: Inhibition of bovine plasma thrombin using Boc-Val-Pro-Arg-AMC as substrate at 25 uM preincubated for 15 mins measured after 10 mins by fluorimetric assay
How it was run: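 Purchased bovine plasma thrombin at 10 nM final, preincubated 15 min with 25 μM inhibitor; reaction started with 50 μM substrate. Buffer 50 mM Tris-HCl pH 7.5, 150 mM NaCl, 0.05% Tween 20. Triplicate, averaged.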

Escherichia coli [1] = assay: Inhibition of Escherichia coli MurA using PEP as substrate assessed as inorganic phosphate release at 25 uM preincubated for 10 mins measured after 60 mins […]
Escherichia coli [2] = assay: Inhibition of Escherichia coli MetAP at 10 uM after 15 mins by fluorescence analysis

SMILES | inhibition (Dengue virus) | inhibition (Prothrombin (Bos taurus)) | inhibition (Escherichia coli [1]) | inhibition (Escherichia coli [2])
O=C1NC(=O)[C@H](Cc2c[nH]c3ccccc23)N1 | inactive | inactive | inactive | 19%
COc1cccc(/C=C2\SC(=O)NC2=O)c1 | 17% | 11% | 25% | 10%
O=C1NC(=S)S/C1=C\c1ccc(Cl)cc1Cl | 46% | 23% | 15% | inactive
Nc1ccc(/C=C2\SC(=S)NC2=O)cc1 | inactive | 11% | inactive | inactive
O=C1NC(=O)/C(=C/c2sccc2Cl)S1 | 23% | 11% | 12% | inactive
Cn1cc(/C=C2\SC(=O)NC2=O)c2ccccc21 | 41% | 25% | inactive | inactive
CC(=O)N1C(=S)NC(=O)[C@@H]1CC(C)C | inactive | inactive | inactive | 13%
CC(=O)n1cc(/C=C2\NC(=S)NC2=O)c2ccccc21 | 43% | 11% | 13% | 15%
O=C1NC(=O)/C(=C/c2ccc3ccccc3c2)N1 | 36% | inactive | inactive | 46%
Cc1ccc(/C=C2\NC(=O)NC2=O)cc1 | inactive | inactive | inactive | 11%
O=C1NC(=O)/C(=C/c2ccc(O)cc2)S1 | 32% | 34% | inactive | inactive
COc1ccccc1/C=C1\SC(=O)NC1=O | 17% | 11% | 25% | 10%
CCCCC/C=C1\NC(=S)NC1=O | 18% | 16% | 17% | 27%
CCCC/C=C/C1NC(=S)NC1=O (centres undefined) | inactive | 10% | 64% | inactive
O=C1NC(=O)/C(=C/c2ccc(Br)s2)N1 | 22% | 22% | inactive | inactive
CCCC/C=C1\NC(=S)NC1=O | 25% | 14% | 11% | 66%
O=C1NC(=S)S/C1=C\c1ccc2ccccc2c1 | 56% | 28% | 15% | 14%
O=C1NC(=O)/C(=C/c2c(F)c(F)c(F)c(F)c2F)S1 | 12% | inactive | inactive | inactive
O=C1NC(=S)S/C1=C\C=C\c1ccco1 | 26% | 28% | 94% | 14%
COc1ccccc1/C=C1\NC(=O)NC1=O | 18% | inactive | inactive | inactive
N#Cc1ccc(/C=C2\NC(=S)NC2=O)cc1 | 37% | 11% | inactive | inactive
CCCC/C=C/C1SC(=S)NC1=O (centres undefined) | 18% | inactive | 10% | 17%
O=C1NC(=S)N[C@@H]1Cc1ccccc1 | 14% | 12% | 11% | inactive

SMILES | inhibition (Dengue virus) | inhibition (Prothrombin (Bos taurus)) | inhibition (Escherichia coli [1]) | inhibition (Escherichia coli [2])
CN(C)c1ccc(/C=C2\SC(=O)NC2=O)cc1 | 20% | 11% | inactive | 13%
O=C1CSC(=O)N1 | 13% | inactive | inactive | inactive
O=C1NC(=O)/C(=C/c2ccc(Cl)cc2Cl)N1 | 15% | inactive | inactive | inactive
O=C1NC(=S)S/C1=C\c1ccc(Br)s1 | 50% | 22% | 21% | inactive
CN(C)c1ccc(/C=C2\NC(=S)NC2=O)cc1 | 42% | 25% | 51% | 75%
CC(=O)n1cc(/C=C2\SC(=S)NC2=O)c2ccccc21 | 46% | 31% | 18% | inactive
O=C1NC(=S)S/C1=C\c1sccc1Br | 60% | 24% | 20% | inactive
CCC/C=C/C1SC(=S)NC1=O (centres undefined) | 23% | 11% | 88% | inactive
O=C1NC(=S)N[C@H]1Cc1ccc(O)cc1 | inactive | inactive | inactive | inactive
COc1cccc(/C=C2\NC(=O)NC2=O)c1 | 18% | inactive | inactive | inactive
O=C1NC(=O)/C(=C/c2ccc(Cl)s2)S1 | 11% | 29% | 38% | inactive
O=C1NC(=S)N/C1=C\c1sccc1Cl | 46% | 19% | 19% | inactive
C/C(=C1/SC(=O)NC1=O)c1ccc2ccccc2c1 | 30% | 20% | inactive | 12%
O=C1NC(=S)N/C1=C1/CCOc2ccccc21 | 43% | 18% | 43% | 28%
CCCCC/C=C1\SC(=S)NC1=O | 35% | 18% | 14% | 21%
COc1cccc(/C=C2\NC(=S)NC2=O)c1 | 28% | 15% | 10% | 18%
Cn1cc(/C=C2\SC(=S)NC2=O)c2ccccc21 | 45% | 27% | 18% | 12%
O=C1NC(=S)N/C1=C\c1ccc(Cl)cc1Cl | 41% | 20% | 22% | 15%
O=C1NC(=O)/C(=C/c2ccc(O)c(O)c2)S1 | 44% | 37% | 78% | 90%
CC(=O)N1C(=S)NC(=O)[C@@H]1CCC(N)=O | inactive | inactive | inactive | 13%
CC(C)C[C@@H]1NC(=S)NC1=O | inactive | inactive | 20% | inactive
COc1ccc(/C=C/C=C2\NC(=S)NC2=O)cc1 | 13% | 18% | 48% | 27%
CCC/C=C/C1NC(=S)NC1=O (centres undefined) | inactive | 14% | 77% | 19%
